# Bioassay records as filed in PubChem.
# Runt-SMMHC FRET = inhibitors of RUNX1 Runt–CBFb-SMMHC binding, primary screen, biochemical, FRET, Cerulean-Runt, Venus-CBFb-SMMHC, uHTS; Cerulean-Runt/Venus-CBFb-SMMHC FRET ratio 530/480, 1 h; 0.74% of 220,000 active; inhibition, % at 20 µM; AID 1434, 2008;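 active means mean inhibition across duplicate retests at 20 µM reaching about 50%, limit read from the data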;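 further: 0% = DMSO wells and 100% = wells with excess untagged CBFb-SMMHC; inhibitors lower the FRET ratio by blocking Runt binding to CBFb-SMMHC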
# Target sequence (Q01196 whole entry, looked up): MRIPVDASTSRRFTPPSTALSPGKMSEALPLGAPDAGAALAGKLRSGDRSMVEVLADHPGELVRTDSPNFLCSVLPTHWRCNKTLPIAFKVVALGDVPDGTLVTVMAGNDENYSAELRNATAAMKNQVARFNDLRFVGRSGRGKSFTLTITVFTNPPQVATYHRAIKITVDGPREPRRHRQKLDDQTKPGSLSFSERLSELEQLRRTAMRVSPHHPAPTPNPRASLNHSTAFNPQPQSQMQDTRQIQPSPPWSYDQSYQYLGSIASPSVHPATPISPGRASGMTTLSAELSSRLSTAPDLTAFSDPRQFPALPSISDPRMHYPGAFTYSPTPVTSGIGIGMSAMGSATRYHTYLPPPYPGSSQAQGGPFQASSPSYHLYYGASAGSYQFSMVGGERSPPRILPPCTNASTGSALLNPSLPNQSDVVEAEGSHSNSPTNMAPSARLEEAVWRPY
# Target sequence (Q13951 whole entry, looked up): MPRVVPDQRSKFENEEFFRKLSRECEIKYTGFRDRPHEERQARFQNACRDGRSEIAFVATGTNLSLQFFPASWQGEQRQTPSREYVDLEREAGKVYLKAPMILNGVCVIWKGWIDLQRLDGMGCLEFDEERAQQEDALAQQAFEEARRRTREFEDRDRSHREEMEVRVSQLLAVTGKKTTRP
# Platelet DG rel = inhibitors of platelet dense granule secretion, primary screen, cell-based, MLPCN, human platelets; human platelet-rich plasma, SFLLRN dense granule ATP release, luminescence; inhibition, %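 (compounds screened at 7.5 µM in platelet-rich plasma)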; 0.22% of 300,000 active;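 active means mean replicate score, as percent of positive control, at or above 50; inconclusive means mean below 50 but at least one replicate at or above 50; inactive means mean and every replicate below 50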
# Runt-CBFb FRET = inhibitors of RUNX1 Runt–CBFb binding, primary screen, biochemical, FRET, Cerulean-Runt, Venus-CBFb, uHTS | Runt-related transcription factor 1 (Homo sapiens) + Core-binding factor subunit beta … | Cerulean-Runt/Venus-CBFb FRET ratio 530/480, 1 h | inhibition, % at 20 µM | 0.46% of 220,000 active;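 active means inhibition over about 50% at 20 µM in the single-dose screen, limit read from the data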;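 further: 0% = DMSO wells and 100% = excess unlabeled CBFb competitor control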
#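 Assay system: Cerulean-Runt domain / Medium: Tris 50 mM pH 7.5, KCl, K2SO4, 0.01% BSA / Timing: protein complex preformed 1 h, compound exposure 1 h, room temperature, dark / Measured by: FRET, excitation 422 nm, emission at 530 and 480 nm / Evaluation: loss of energy transfer signal / Control set: 5 µM unlabeled CBFb as full-inhibition high control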
# RanGTP-Imp inh = inhibitors of RanGTP-importin-beta interaction, primary screen, biochemical, FRET, CFP-Ran, YFP-importin-beta, homogeneous. inhibition, % (concentration not given with the values). AID 2216, 2009. 1.1% of 300,000 active. cell-free CFP-Ran/YFP-importin-beta FRET ratio;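 active means more than half of the replicate wells show a fall in the fluorescence ratio signal beyond about 16%, limit read from the data, passing the limit was not always enough; inconclusive means exactly half of the replicate wells pass the set limit; inactive means fewer than half of replicates pass the limit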;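 further: 0% = DMSO wells and 100% = Ran loaded with GDP instead of GTP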
# Rce1 inh = yeast Rce1p protease inhibitors, primary screen, biochemical, fluorescence, cell-free homogeneous; 0.27% of 290,000 active; calls only; CAAX prenyl protease 2 (Saccharomyces cerevisiae (strain ATCC 204508 / S288c)), Q03530; yeast membranes, quenched prenylated peptide cleavage fluorescence;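 active means fall in fluorescence gain of 50% or more versus controls, with final raw signal at or below 3038400; inconclusive means same 50% fall but final raw signal above 3038400; inactive means fall in fluorescence gain under 50%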;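 further: plate controls were neutral control wells for no effect and wells lacking membranes for full effect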
# The depositor's hits bear a star; i = inactive; ? = inconclusive; / = not tested or not shown; + = active, no number. An excerpt weighted towards active compounds, which were near 1.8% of everything screened.
SMILES,Runt-SMMHC FRET,Platelet DG rel,Runt-CBFb FRET,RanGTP-Imp inh,Rce1 inh
COc1ccc(-c2cc3ccc(OCc4nn[nH]n4)cc3oc2=O)cc1OC,32,14,14,/,+
Nc1cccc(-c2nc3ccc(N)cc3s2)c1,31,76*,5,2,i
CCOC(=O)c1c(NC(=O)CCS(=O)(=O)c2ccccc2)sc2c1CCN(C)C2,/,-24,/,126*,i
CCc1ccc(NC(=O)C(CC)Sc2nc3ccsc3c(=O)n2CCC(=O)O)cc1 (stereo not given),/,13,/,-1,i
CN(Cc1ccccc1)S(=O)(=O)c1ccccc1[N+](=O)[O-],0,-5,2,3,i
O=C(CCc1ccccc1)Nc1nncs1,1,59*,-1,3,i
COc1ccc(CNC(=O)CCS(=O)(=O)Cc2cccc(Cl)c2)c(OC)c1,-1,-7,0,-1,i
O=C(C1CCC(=O)N(C2CC2)C1)N1CCN(c2ccccc2Cl)CC1 (stereo not given),/,-3,/,1,+
O=C(CSc1nnc(CNC(=O)c2c(F)cccc2F)o1)NCCc1ccccc1,/,-20,/,-4,i
C=CCN(CC=C)c1nc2ccccc2nc1C(C#N)C(=O)OCCOC (stereo not given),61*,-6,18,20*,i
CN(C)c1ccc(/C=C/c2nc3ccccc3s2)cc1,-180,64*,-73,4,i
CCOC(=O)N1CCN(c2nc(-c3ccccc3)c3cc(C)ccc3n2)CC1,/,5,/,18*,i
CC1=C(C)C(C)=C(C#N)C(=C(C#N)C#N)N1,32,-4,1,5,+
COc1ccc(/C=N/NC(=O)NC23CC4CC(CC(C4)C2)C3)c(OC)c1,/,16,/,4,i
CCn1nc(NC(=O)c2cccnc2)c2cc3ccccc3nc21,8,0,5,19*,i
COC(=O)Nc1nnc(-c2ccncc2)s1,-6,-3,2,7,+
COC(=O)c1n[nH]c2ccccc12,7,-3,0,24*,i
CC1(C)CC(=O)C=C(NC2CCCCCCC2)C1,-1,-3,-2,1,i
O=C(O)c1cc(-c2ccc(N3CCOCC3)cc2)nn1-c1ccccc1Cl,1,3,0,-1,i
CC(C)[C@H](NC(=O)OCc1ccccc1)C(=O)OCC(=O)Nc1c(F)cccc1F,0,-7,1,3,+
C=CCNC(=O)CN(Cc1ccccc1)S(=O)(=O)c1ccccc1,/,9,/,-4,i
Cc1ccc2nc3c(cc(C(=O)NCCN4CCOCC4)c(=N)n3CCCN3CCOCC3)c(=O)n2c1,/,0,/,143*,i
O=C(CC1(O)C(=O)N(C/C=C/c2ccccc2)c2ccccc21)c1ccccn1 (stereo not given),-1,-7,-4,-1,+
O=C(/C=C/c1ccc([N+](=O)[O-])cc1)NCC1CCCO1 (stereo not given),2,0,0,-1,i
CCCn1c(N/N=C(C)\C=C\c2ccccc2)nc2c1c(=O)[nH]c(=O)n2C,5,0,33,-3,i
O=c1c(-c2ccccc2)c(O)c2ccccc2n1-c1ccccc1,/,11,/,0,+
CCn1c(SCC(=O)N(C)c2c(N)n(Cc3ccccc3)c(=O)[nH]c2=O)nc2ccccc21,0,59*,2,-1,i
CCN(CC)c1ccc(/C=C(/C#N)C(=O)NCc2ccccc2)o1,-19,2,-26,55*,i
Cc1c(C(=O)NCCN2CCOCC2)oc2ccc(Br)cc12,/,2,/,2,i
COCC1CCN(C(=O)C2CCC(=O)N(CCc3cccc(F)c3)C2)CC1 (stereo not given),/,10,/,-3,/
